According to ChEMBL document CHEMBL4428080, “Discovery and Pharmacological Characterization of Novel Quinazoline-Based PI3K Delta-Selective Inhibitors” (ACS Med Chem Lett, 2016):
In brackets after ≈: the same amount, converted by molar mass.

Key:
[1] = Octanol/water partition coefficient, log P of the compound by high-throughput assay; assay type: physicochemical
[2] = Equilibrium solubility of the compound at pH 6.8 by high-throughput assay; assay type: physicochemical; conditions: buffer
Procedure, shortened: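 High-throughput equilibrium solubility determination at pH 6.8, reported in mM.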

[3] = Volume of distribution at steady state in Sprague-Dawley rat at 1 mg/kg, iv by HPLC method; assay type: ADME, organism-based; conditions: in vivo, read-out: Vdss
[4] = Dose normalized AUC in Sprague-Dawley rat at 1 mg/kg, iv by HPLC method; assay type: ADME, organism-based; conditions: in vivo
[5] = Dose normalized AUC in Sprague-Dawley rat at 3 mg/kg, po by HPLC method; assay type: ADME, organism-based; conditions: in vivo
[6] = Oral bioavailability in Sprague-Dawley rat at 3 mg/kg by HPLC method; assay type: ADME, organism-based; conditions: in vivo
Procedure, shortened: (§1)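 Oral PK in Sprague Dawley rats at 3 or 30 mg/kg and in dogs at 0.3 mg/kg. Dose-normalized parameters are scaled to 1 mg·kg^-1.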

[7] = Dose normalized Cmax in Sprague-Dawley rat at 3 mg/kg, po by HPLC method; assay type: ADME, organism-based; conditions: in vivo; procedure, shortened: as §1
[8] = Tmax in Sprague-Dawley rat at 3 mg/kg, po by HPLC method; assay type: ADME, organism-based; conditions: in vivo; procedure, shortened: as §1
[9] = Dose normalized AUC in Sprague-Dawley rat at 30 mg/kg, po by HPLC method; assay type: ADME, organism-based; conditions: in vivo; procedure, shortened: as §1
[10] = Oral bioavailability in Sprague-Dawley rat at 30 mg/kg by HPLC method; assay type: ADME, organism-based; conditions: in vivo; procedure, shortened: as §1
[11] = Dose normalized Cmax in Sprague-Dawley rat at 30 mg/kg, po by HPLC method; assay type: ADME, organism-based; conditions: in vivo; procedure, shortened: as §1
[12] = Tmax in Sprague-Dawley rat at 30 mg/kg, po by HPLC method; assay type: ADME, organism-based; conditions: in vivo; procedure, shortened: as §1
[13] = Volume of distribution at steady state in Beagle dog at 0.1 mg/kg, iv by HPLC method; assay type: ADME, organism-based, Canis lupus familiaris; conditions: in vivo, read-out: Vdss
[14] = Dose normalized AUC in Beagle dog at 0.1 mg/kg, iv by HPLC method; assay type: ADME, organism-based, Canis lupus familiaris; conditions: in vivo
[15] = Dose normalized AUC in Beagle dog at 0.3 mg/kg, po by HPLC method; assay type: ADME, organism-based, Canis lupus familiaris; conditions: in vivo; procedure, shortened: as §1
[16] = Oral bioavailability in Beagle dog at 0.3 mg/kg by HPLC method; assay type: ADME, organism-based, Canis lupus familiaris; conditions: in vivo; procedure, shortened: as §1
[17] = Dose normalized Cmax in Beagle dog at 0.3 mg/kg, po by HPLC method; assay type: ADME, organism-based, Canis lupus familiaris; conditions: in vivo; procedure, shortened: as §1
[18] = Tmax in Beagle dog at 0.3 mg/kg, po by HPLC method; assay type: ADME, organism-based, Canis lupus familiaris; conditions: in vivo; procedure, shortened: as §1
[19] = Drug uptake in Lewis rat blood at 30 mg/kg, po administered as single dose by LC-MS analysis; assay type: ADME, organism-based; conditions: in vivo, read-out: Drug uptake
Procedure, shortened: (§2)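 Lewis rats received a single oral dose of 30 mg/kg. Blood was collected at various time points and drug levels were determined.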

[20] = Tmax in Lewis rat blood at 30 mg/kg, po administered as single dose by LC-MS analysis; assay type: ADME, organism-based; conditions: whole blood; procedure, shortened: as §2

| Compound | logP [1] | solubility thermodynamic [2] [µM] | further results |
| --- | --- | --- | --- |
| COc1ccc(-c2ccc3ncnc(-c4cccc(C(=O)N5CCN(C(C)=O)CC5)c4)c3c2)cn1 | 2.7 | > 1000 |  |
| COc1ccc(-c2ccc3ncnc(-c4cccc(C(=O)N5CCN(C(C)=O)CC5)c4)c3c2)cc1OC | 1.9 | 800 (≈ 397 µg/mL) |  |
| COc1ncc(-c2ccc3ncnc(-c4cccc(C(=O)N5CCN(C)CC5)c4)c3c2)cc1C(F)(F)F | 3.9 | 850 (≈ 431 µg/mL) |  |
| COc1ncc(-c2ccc3ncnc(-c4cccc(C(=O)N5CCN(C(C)=O)CC5)c4)c3c2)cc1C#N | 2.8 | 210 (≈ 103 µg/mL) | Vd [3]: 2 L/kg; AUC/dose [4]: 2315 nM·h; AUC/dose [5]: 500 nM·h; bioavailability [6]: 22%; Cmax/dose [7]: 48 nM; Tmax [8]: 3.5 h; AUC/dose [9]: 237 nM·h; bioavailability [10]: 10%; Cmax/dose [11]: 20 nM; Tmax [12]: 5.3 h; Vd [13]: 1 L/kg; AUC/dose [14]: 2798 nM·h; AUC/dose [15]: 1188 nM·h; bioavailability [16]: 42%; Cmax/dose [17]: 440 nM; Tmax [18]: 0.8 h; concentration [19]: 5000 nM; Tmax [20]: 2 h |
| COc1ccc(-c2ccc3ncnc(N4CCC[C@H](C(=O)N5CCN(C)CC5)C4)c3c2)cn1 |  | > 1000 |  |
| COc1ncc(-c2ccc3ncnc(-c4cccc(C(=O)N5CCN(C)CC5)c4)c3c2)cc1C#N | 1.9 | 420 (≈ 195 µg/mL) |  |
| COc1ccc(-c2ccc3ncnc(-c4cccc(C(=O)N5CCN(C)CC5)c4)c3c2)cc1OC | 2.8 | 850 (≈ 398 µg/mL) |  |
| CN1CCN(C(=O)c2cccc(-c3ncnc4ccc(-c5cnc6ccccc6c5)cc34)c2)CC1 | 3.1 | > 1000 |  |
| COc1ccc(-c2ccc3ncnc(-c4cccc(C(=O)N5CCN(C)CC5)c4)c3c2)cn1 | 2.2 | > 1000 |  |
| COc1ncc(-c2ccc3ncnc(-c4cccc(C(=O)N5CCN(C(C)=O)CC5)c4)c3c2)cc1C(F)(F)F | 3.1 | 380 (≈ 203 µg/mL) |  |
| COc1ccc(-c2ccc3ncnc(-c4cncc(C(=O)N5CCN(C)CC5)c4)c3c2)cn1 | 1.9 | > 1000 |  |
| CC(=O)N1CCN(C(=O)c2cccc(-c3ncnc4ccc(-c5cnc6ccccc6c5)cc34)c2)CC1 | 2.8 | 610 (≈ 297 µg/mL) |  |
